ChEMBL document CHEMBL1649241, “Antimalarial activity of simalikalactone E, a new quassinoid from Quassia amara L. (Simaroubaceae)” (Antimicrob Agents Chemother, 2009)

Assays:
[1] = test system: THP-1; test: Cytotoxicity against human THP1 cells assessed as incorporation of [3H]hypoxanthine after 48 hrs; format: cell-based; details: thp-1, 48 h
In short: (§1)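 Vero, MCF7 and THP1 cells were grown under the P. falciparum culture conditions, except that 10% fetal calf serum replaced 5% human serum. Cells were incubated 48 h with serial drug dilutions. Growth was measured by [3H]hypoxanthine incorporation relative to untreated controls. IC50 is the mean ± SEM of ≥3 independent experiments.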

[2] = test system: Vero; test: Cytotoxicity against african green monkey Vero cells assessed as incorporation of [3H]hypoxanthine after 48 hrs; format: cell-based; details: chlorocebus sabaeus; in short: as §1
[3] = test system: Plasmodium berghei; test: Antiplasmodial activity against Plasmodium berghei infected in ip dosed mouse; format: functional
[4] = test system: MCF7; test: Cytotoxicity against human MCF7 cells assessed as incorporation of [3H]hypoxanthine after 48 hrs; format: cell-based; details: mcf7, 48 h; in short: as §1
[5] = test system: Plasmodium yoelii yoelii; test: Antiplasmodial activity against Plasmodium yoelii yoelii infected in po dosed rodents; format: functional
[6] = test system: Plasmodium vinckei petteri; test: Antiplasmodial activity against Plasmodium vinckei petteri infected in CD mouse assessed as suppression of parasitemia at 10 mg/kg/day, ip measured on day 5 post-infection by Giemsa staining; format: functional; details: 120 h, route intraperitoneal
In short: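 Four-day suppressive test in female CD mice (20 ± 2 g) infected on day 0 with P. vinckei petteri-infected red blood cells in RPMI. Groups of five treated i.p. once daily, days 0–3; DMSO-only mice were the i.p. control. Parasitemia was counted on Giemsa-stained tail-blood smears (at least 5,000 erythrocytes). Inhibition % = (control − treated parasitemia)/control × 100.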

[7] = test system: Plasmodium vinckei petteri; test: Antiplasmodial activity against Plasmodium vinckei petteri infected in po dosed CD mouse assessed as mean survival time at 5 mg/kg/day, ip for 4 days measured upto day 21 post-infection; format: functional
In short: (§2)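 Female CD mice were infected with 10^6 P. vinckei petteri-infected erythrocytes and dosed i.p. or p.o. on days 0–3, five per group. Survival was followed to day 21. Mean survival time is the area under the Kaplan–Meier survivor function. Where mice survived, an extended mean was obtained by exponential extension of the survivor function to zero. Comparisons used the log rank test.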

[8] = test system: Plasmodium vinckei petteri; test: Antiplasmodial activity against Plasmodium vinckei petteri infected in CD mouse assessed as suppression of parasitemia at 5 mg/kg/day, ip measured on day 5 post-infection by Giemsa staining; format: functional; details: 120 h, route intraperitoneal
In short: (§3)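 Four-day suppressive test in female CD mice (20 ± 2 g) infected with 10^6 P. vinckei petteri-infected erythrocytes on day 0. Groups of five were dosed i.p. (DMSO vehicle) or p.o. (carboxymethylcellulose vehicle) on days 0–3 at 0.5–20 mg/kg/day. Parasitemia was read from Giemsa-stained tail-blood smears (≥5,000 erythrocytes). % inhibition = (control − treated parasitemia)/control × 100.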

[9] = test system: Plasmodium vinckei petteri; test: Antiplasmodial activity against Plasmodium vinckei petteri infected in CD mouse assessed as suppression of parasitemia at 1 mg/kg/day, ip measured on day 5 post-infection by Giemsa staining; format: functional; details: 120 h, route intraperitoneal; in short: as §3
[10] = test system: Plasmodium vinckei petteri; test: Antiplasmodial activity against Plasmodium vinckei petteri infected in po dosed CD mouse assessed as mean survival time at 10 mg/kg/day, ip for 4 days measured upto day 21 post-infection; format: functional; in short: as §2
[11] = test system: Plasmodium vinckei petteri; test: Antiplasmodial activity against Plasmodium vinckei petteri infected in po dosed CD mouse assessed as extended mean survival time at 10 mg/kg/day, ip for 4 days; format: functional; in short: as §2
[12] = test system: Plasmodium vinckei petteri; test: Antiplasmodial activity against Plasmodium vinckei petteri infected in po dosed CD mouse assessed as extended mean survival time at 20 mg/kg/day, po for 4 days; format: functional; in short: as §2
[13] = test system: Plasmodium vinckei petteri; test: Antiplasmodial activity against Plasmodium vinckei petteri infected in CD mouse assessed as suppression of parasitemia at 1 mg/kg/day, po measured on day 5 post-infection by Giemsa staining; format: functional; details: 120 h; in short: as §3
[14] = test system: Plasmodium vinckei petteri; test: Antiplasmodial activity against Plasmodium vinckei petteri infected in po dosed CD mouse assessed as mean survival time at 10 mg/kg/day, po for 4 days measured upto day 21 post-infection; format: functional; in short: as §2
[15] = test system: Plasmodium vinckei petteri; test: Antiplasmodial activity against Plasmodium vinckei petteri infected in po dosed CD mouse assessed as extended mean survival time at 10 mg/kg/day, po for 4 days; format: functional; in short: as §2
[16] = test system: Plasmodium vinckei petteri; test: Antiplasmodial activity against Plasmodium vinckei petteri infected in po dosed CD mouse assessed as extended mean survival time at 1 mg/kg/day, ip for 4 days; format: functional; in short: as §2
[17] = test system: Plasmodium vinckei petteri; test: Antiplasmodial activity against Plasmodium vinckei petteri infected in po dosed CD mouse assessed as mean survival time at 1 mg/kg/day, po for 4 days measured upto day 21 post-infection; format: functional; in short: as §2
[18] = test system: Plasmodium vinckei petteri; test: Antiplasmodial activity against Plasmodium vinckei petteri infected in CD mouse assessed as suppression of parasitemia at 10 mg/kg/day, po measured on day 5 post-infection by Giemsa staining; format: functional; details: 120 h; in short: as §3
[19] = test system: Plasmodium vinckei petteri; test: Antiplasmodial activity against Plasmodium vinckei petteri infected in po dosed CD mouse assessed as suppression of parasitemia measured on day 5 post-infection by Giemsa staining; format: functional; details: 120 h; in short: as §3
[20] = test system: Plasmodium vinckei petteri; test: Antiplasmodial activity against Plasmodium vinckei petteri infected in ip dosed CD mouse assessed as suppression of parasitemia measured on day 5 post-infection by Giemsa staining; format: functional; details: 120 h; in short: as §3
[21] = test system: Plasmodium vinckei petteri; test: Antiplasmodial activity against Plasmodium vinckei petteri infected in po dosed CD mouse assessed as extended mean survival time at 5 mg/kg/day, ip for 4 days; format: functional; in short: as §2
[22] = test system: Plasmodium vinckei petteri; test: Antiplasmodial activity against Plasmodium vinckei petteri infected in CD mouse assessed as suppression of parasitemia at 0.5 mg/kg/day, ip measured on day 5 post-infection by Giemsa staining; format: functional; details: 120 h, route intraperitoneal; in short: as §3
[23] = test system: Plasmodium vinckei petteri; test: Antiplasmodial activity against Plasmodium vinckei petteri infected in po dosed CD mouse assessed as mean survival time at 1 mg/kg/day, ip for 4 days measured upto day 21 post-infection; format: functional; in short: as §2
[24] = test system: Plasmodium falciparum; test: Antiplasmodial activity against Plasmodium falciparum W2 gametocytes assessed as suppression of parasitemia […] by Giemsa staining; format: functional, organism-based
In short: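 W2 gametocytogenesis was induced on day 0 by a modified Ifediba–Vanderberg method, with N-acetylglucosamine added on day 10. Increasing compound dilutions were added on day 13. On day 15, Giemsa-stained thin smears were counted (≥10,000 erythrocytes each) to estimate gametocytemia against untreated and reference-drug controls. IC50 is the mean ± SEM of ≥3 independent experiments.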

[25] = test system: Plasmodium vinckei petteri; test: Antiplasmodial activity against Plasmodium vinckei petteri infected in po dosed CD mouse assessed as mean survival time at 0.5 mg/kg/day, ip for 4 days measured upto day 21 post-infection; format: functional; in short: as §2
[26] = test system: Plasmodium vinckei petteri; test: Antiplasmodial activity against Plasmodium vinckei petteri infected in po dosed CD mouse assessed as extended mean survival time at 0.5 mg/kg/day, ip for 4 days; format: functional; in short: as §2
[27] = test system: Plasmodium vinckei petteri; test: Antiplasmodial activity against Plasmodium vinckei petteri infected in CD mouse assessed as suppression of parasitemia at 20 mg/kg/day, po measured on day 5 post-infection by Giemsa staining; format: functional; details: 120 h; in short: as §3
[28] = test system: Plasmodium vinckei petteri; test: Antiplasmodial activity against Plasmodium vinckei petteri infected in po dosed CD mouse assessed as extended mean survival time at 1 mg/kg/day, po for 4 days measured upto day 21 post-infection; format: functional; in short: as §2
[29] = test system: Plasmodium falciparum; test: Antiplasmodial activity against Plasmodium falciparum W2 assessed as suppression of parasitemia after 4 hrs by Giemsa staining; format: functional, organism-based; details: W2, 4 h
In short: (§4)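 Asexual blood-stage P. falciparum growth inhibition, run by a modified Desjardins method. Parasites were grown by a modified Trager–Jensen culture and synchronized by magnetic enrichment plus 5% D-sorbitol lysis. F32 is chloroquine-sensitive; FcB1 and W2 are chloroquine-resistant. IC50 is the mean ± SEM of at least three independent experiments.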

[30] = test system: Plasmodium falciparum; test: Antiplasmodial activity against Plasmodium falciparum FcB1/Columbia assessed as suppression of parasitemia after 4 hrs by Giemsa staining; format: functional, organism-based; in short: as §4
[31] = test system: Plasmodium falciparum; test: Antiplasmodial activity against Plasmodium falciparum F32 assessed as suppression of parasitemia after 4 hrs by Giemsa staining; format: functional, organism-based; details: F32, 4 h; in short: as §4

Q: With CC[C@@H](C)C(=O)O[C@H]1C(=O)O[C@@H]2C[C@H]3C(C)=CC(=O)[C@@H](O)[C@]3(C)[C@H]3[C@@H](O)[C@H](O)[C@]4(C)OC[C@]32[C@@H]14 [SIMALIKALACTONE D] as the compound, how does the Activity [1] read?
A: < 2 nM

Q: What about the Activity [2] of the same compound?
A: 0.058 µM

Q: And the ED50 [3]?
A: 0.2 mg/kg/day

Q: What about the Activity [4] of the same compound?
A: < 20 nM

Q: And the ED50 [5]?
A: 3.7 mg/kg/day

Q: How did the inhibition in vivo at 10 mg/kg/day [6] turn out when CCN(CC)CCCC(C)Nc1ccnc2cc(Cl)ccc12 (stereo not drawn) [CHLOROQUINE] was run?
A: 100%

Q: What about the MST [7] of the same compound?
A: 12.8 days

Q: What about the Activity [1] of the same compound?
A: > 500 nM

Q: What about the inhibition in vivo at 5 mg/kg/day [8] of the same compound?
A: 100%

Q: What about the Activity [2] of the same compound?
A: > 0.5 µM

Q: What about the inhibition in vivo at 1 mg/kg/day [9] of the same compound?
A: ≤ 0%

Q: And the Activity [4]?
A: > 500 nM

Q: And the MST [10]?
A: 19.2 days

Q: And the MST [11]?
A: 43.87 days

Q: For CC[C@H](C)C(=O)O[C@@H]1[C@H]2C(C)=CC(=O)[C@@H](O)[C@]2(C)[C@H]2[C@@H](O)[C@H](O)[C@@]3(C)OC[C@@]24[C@@H]1OC(=O)[C@H](OC(=O)[C@@H](C)CC)[C@@H]34 [SIMALIKALACTONE E], which MST [12] is on record?
A: 16.41 days

Q: And the inhibition in vivo at 1 mg/kg/day [13]?
A: 55%

Q: And the MST [14]?
A: 12.4 days

Q: What about the MST [15] of the same compound?
A: 15.01 days

Q: And the MST [7]?
A: 11.4 days

Q: What about the Activity [1] of the same compound?
A: 33 nM

Q: What about the inhibition in vivo at 5 mg/kg/day [8] of the same compound?
A: 100%

Q: And the MST [16]?
A: 93.89 days

Q: What about the MST [17] of the same compound?
A: 11 days

Q: What about the inhibition in vivo at 10 mg/kg/day [18] of the same compound?
A: 95%

Q: What about the ED50 [19] of the same compound?
A: 1 mg/kg/day

Q: What about the ED50 [20] of the same compound?
A: 0.5 mg/kg/day

Q: What about the Activity [2] of the same compound?
A: 6.574 µM

Q: And the MST [21]?
A: 20.57 days

Q: What about the inhibition in vivo at 1 mg/kg/day [9] of the same compound?
A: 98%

Q: What about the inhibition in vivo at 0.5 mg/kg/day [22] of the same compound?
A: 59%

Q: What about the Activity [4] of the same compound?
A: 47 nM

Q: What about the MST [23] of the same compound?
A: 18.6 days

Q: And the ED50 ([23]; Plasmodium vinckei)?
A: 3 mg/kg/day

Q: And the IC50 [24]?
A: 1.12 µM

Q: What about the MST [25] of the same compound?
A: 16.4 days

Q: What about the MST [26] of the same compound?
A: 41.07 days

Q: What about the inhibition in vivo at 20 mg/kg/day [27] of the same compound?
A: 100%

Q: And the MST [28]?
A: 13.61 days

Q: How did the IC50 [29] turn out when COc1cc(NC(C)CCCN)c2ncccc2c1 (stereo not drawn) [PRIMAQUINE] was run?
A: 7.14 µM

Q: What about the IC50 [30] of the same compound?
A: 8.9 µM

Q: And the Activity [2]?
A: 340 µM

Q: And the IC50 [24]?
A: 8.9 µM

Q: What about the IC50 [31] of the same compound?
A: 6.17 µM
